Measurements from ChEMBL document CHEMBL2417527, “Prenylated and geranylated flavonoids increase production of reactive oxygen species in mouse macrophages but inhibit the inflammatory response” (J Nat Prod, 2013).
Calls of active or inactive are those of the source. The rule behind the calls is not given here.

Tests used:
[1] = Antioxidant activity assessed as NADH/phenazine methosulfate generated superoxide anion scavenging after 2 mins by NBT reduction assay; assay type: functional
Outline: (§1)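 Superoxide was generated by NADH/PMS. Final concentrations were 19 mM phosphate buffer (pH 7.4), compound in DMSO at 12.5–1000 μM, 166 μM NADH, 43.3 μM NBT and 2.7 μM PMS. NBT reduction to diformazan was read as absorbance at 560 nm after 2 min of mixing at room temperature. Five independent experiments were run, each in triplicate.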

[2] = Antioxidant activity assessed as hydrogen peroxide radical scavenging activity by chemiluminescence method; assay type: functional
Outline: (§2)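 Lucigenin chemiluminescence was used. Each reaction contained 50 mM Tris-HCl (pH 7.4), compound in DMSO at 125–1000 μM, 800 μM lucigenin and 1% (v/v) H2O2. Luminescence was read at 37 °C immediately after mixing. Five independent experiments were run, each in triplicate.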

[3] = tested on: J774.A1; test: Induction of ROS production in mouse J774A1 cells at 1.25 uM after 30 mins by flow cytometry relative to control; assay type: functional
Outline: (§3)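 Cells were grown to 80–90% confluence and switched to serum-free DMEM. They were loaded with 10 μM DCFH2-DA for 1 h, and compound (0.25 or 1.25 μM, 0.1% DMSO) was added for the final 30 min. Cells were washed, scraped off in PBS/lidocaine, and DCF was measured by flow cytometry (ex 488/em 525 nm). Results were compared with vehicle-treated cells; mean ± SE of four experiments.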

[4] = Antioxidant activity assessed as hypochlorous acid scavenging activity by fluorescence assay; assay type: functional
Outline: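 Oxidation of dihydrorhodamine 123 to rhodamine was followed. Final concentrations were 100 mM phosphate buffer (pH 7.4), compound in methanol at 0.625–100 μM, 5 μM DHR and 5 μM HClO. Fluorescence (ex 485, em 528 nm) was read at 37 °C immediately after mixing. Five independent experiments were run, each in triplicate.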

[5] = tested on: J774.A1; test: Reduction of LPS-induced COX2 expression in mouse J774A1 cells at 1.25 uM pretreated 1 hr before LPS challenge measured after 24 hrs; assay type: functional, cell-based
Outline: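 Macrophages were pretreated with 1.25 μM compound for 1 h, then stimulated with 1 μg/mL LPS for 24 h. Lysates (40 μg protein) were run on 12% gels and blotted to PVDF. COX-2 was detected with antibody at 1:500 and normalized to β-actin by densitometry. Four independent experiments.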

[6] = tested on: J774.A1; test: Induction of ROS production in LPS-stimulated mouse J774A1 cells at 1.25 uM after 30 mins by flow cytometry relative to control; assay type: functional
[7] = tested on: J774.A1; test: Induction of ROS production in LPS-stimulated mouse J774A1 cells at 0.25 to 1.25 uM after 24 hrs by flow cytometry; assay type: functional, cell-based
Outline: (§4)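 Macrophages in serum-free DMEM were pretreated with compound (0.25 or 1.25 μM) for 1 h. E. coli 0111:B4 LPS (1 μg/mL) was then added for 24 h, with DCFH2-DA added 30 min before the end. DCF fluorescence was measured by flow cytometry (ex 488/em 525 nm). Results were compared with cells given vehicle plus LPS.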

[8] = tested on: J774.A1; test: Induction of ROS production in mouse J774A1 cells at 0.25 uM after 30 mins by flow cytometry relative to control; assay type: functional; outline: as §3
[9] = tested on: J774.A1; test: Induction of ROS production in mouse J774A1 cells at 1.25 uM after 24 hrs by flow cytometry relative to control
[10] = tested on: J774.A1; test: Induction of ROS production in mouse J774A1 cells at 0.25 to 1.25 uM after 30 mins by flow cytometry relative to control; assay type: functional; outline: as §3
[11] = tested on: J774.A1; test: Effect on ROS production in LPS-stimulated mouse J774A1 cells at 0.25 to 1.25 uM after 30 mins by flow cytometry; assay type: functional, cell-based
[12] = Antioxidant activity assessed as hydrogen peroxide radical scavenging activity at 1 mM by chemiluminescence method; assay type: functional; outline: as §2
[13] = Antioxidant activity assessed as NADH/phenazine methosulfate generated superoxide anion scavenging at 1 mM after 2 mins by NBT reduction assay; assay type: functional; outline: as §1
[14] = tested on: J774.A1; test: Reduction of ROS production in LPS-stimulated mouse J774A1 cells at 0.25 to 1.25 uM after 30 mins by flow cytometry; assay type: functional, cell-based
[15] = tested on: J774.A1; test: Reduction of ROS production in LPS-stimulated mouse J774A1 cells at 0.25 to 1.25 uM after 24 hrs by flow cytometry; assay type: functional, cell-based; outline: as §4

Compound | IC50 [1] | IC50 [2] | fold change (FC) [3] | IC50 [4] | Activity [5] | fold change (FC) [6] | Activity [7] | fold change (FC) [8] | fold change (FC) [9] | fold change (FC) [10] | Activity [11] | Activity [12] | Activity [13] | Activity [14] | Activity [15]
CC(C)=CCc1c(-c2ccc(O)cc2O)oc2cc3c(c(O)c2c1=O)C=CC(C)(C)O3 [CUDRAFLAVONE B] | 219 µM | 641 µM | 3.12 | 1.8 µM | inactive | 1.71 | Active | 2.13 | 2 |  |  |  |  |  | 
CC(C)=CCC/C(C)=C/Cc1c(O)cc2c(c1O)C(=O)C[C@@H](c1ccc(O)c(O)c1)O2 [NYMPHAEOL A] | 41.2 µM | 554 µM |  | 2.3 µM | Active |  |  |  | 0.79 | 0.95 | inactive |  |  |  | 
CC(C)=CCc1c2c(c3occ(-c4ccc(O)cc4)c(=O)c3c1O)C=CC(C)(C)O2 [OSAJIN] | > 1000 µM | > 1000 µM |  | 31 µM |  | 1.59 | Active |  |  | 0.95 |  | 17% | 39% |  | 
CC(C)=CCc1c2c(c3occ(-c4ccc(O)c(O)c4)c(=O)c3c1O)C=CC(C)(C)O2 [POMIFERIN] | 73.3 µM | 899 µM |  | 9.1 µM |  |  |  |  |  | 0.95 |  |  |  | Active | Active
